How the values were obtained:
[1] = Cytotoxicity against human HCT116 cells after 72 hrs by CellTitre-Blue assay; format: functional; settings: HCT-116, 72 h
[2] = Inhibition of sheep brain tubulin polymerization by DAPI staining-based fluorescence assay; set-up: species or system Ovis aries
In short: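 Tubulin was purified by two assembly–disassembly cycles and held at ~2–3 mg/mL in MES assembly buffer with MgCl₂, EGTA and GTP, pH 6.6. Assembly was followed continuously at 37 °C by DAPI fluorescence. IC50 is the concentration halving the maximum assembly rate versus the no-compound rate; mean of three experiments. Reference agents were run the same day.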

[3] = Cytotoxicity against human H1299 cells after 72 hrs by CellTitre-Blue assay; format: functional; settings: NCI-H1299, 72 h
In short: (§1)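 ATCC lines grown in DMEM (4.5 g/L glucose) with 10% FCS and 1% glutamine at 37 °C, 5% CO₂. Seeded at 5×10³ cells/well and cultured 24 h. Compound added from DMSO (final <0.1%) for 72 h. Resazurin (CellTiter-Blue) added for 2 h, then fluorescence read at ex 560/em 590 nm. IC50 is the 50% fluorescence drop versus untreated cells, in triplicate.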

[4] = system: MDA-MB-231; test: Cytotoxicity against human MDA-MB-231 cells after 72 hrs by CellTitre-Blue assay; format: functional; settings: MDA-MB-231, 72 h; in short: as §1
[5] = system: K562; test: Cytotoxicity against human K562 cells after 72 hrs by CellTitre-Blue assay; format: functional; settings: K562, 72 h
In short: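 Cells were kept in RPMI 1640 with 10% FCS and 1% glutamine, humidified, 37 °C, 5% CO₂. Plated at 5×10³ cells/well, grown 24 h, then exposed 72 h to compound delivered in DMSO (below 0.1% final). Viability was read by resazurin reduction over 2 h (fluorescence ex 560, em 590 nm). IC50 is the 50% signal loss relative to untreated wells; triplicate runs.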

[6] = Cytotoxicity against human HCT116 cells at 10 uM after 72 hrs by CellTitre-Blue assay; format: functional; settings: HCT-116, 72 h
[7] = species on record: Ovis aries; test: Inhibition of sheep brain tubulin polymerization at 10 uM by DAPI staining-based fluorescence assay

| SMILES | IC50 [2] [nM] | inhibition [7] [%] | GI50 [1] [nM] | GI50 [3] [nM] | GI50 [4] [nM] | GI50 [5] [nM] | inhibition at 10 µM [6] [%] |
| --- | --- | --- | --- | --- | --- | --- | --- |
| COc1ccc2c(c1O)OCCC2c1cc(OC)c(OC)c(OC)c1 (stereo not drawn) | 6200 |  | 75 | 80 | 60 | 75 |  |
| COc1ccc2c(c1O)OCC=C2c1cc(OC)c(OC)c(OC)c1 | 3700 |  | 10 | 15 | 25 | 32 |  |
| COc1ccc2c(c1N)OCC=C2c1cc(OC)c(OC)c(OC)c1 | 5000 |  | 50 | 60 | 65 | 60 |  |
| C=C(c1ccc(OC)c(O)c1)c1cc(OC)c(OC)c(OC)c1 | 2200 |  | 2.2 | 5 | 4.1 | 5.2 |  |
| COc1ccc2c(c1N)OCCC2c1cc(OC)c(OC)c(OC)c1 (stereo not drawn) | 4100 |  | 50 | 60 | 65 | 70 |  |
| COc1ccc(/C=C\c2cc(OC)c(OC)c(OC)c2)cc1O [COMBRETASTATIN A4] | 1400 |  | 2.1 | 5.1 | 3.2 | 4.3 |  |

Further lines, with some results ahead:

| IC50 [2] [nM] | inhibition [7] [%] | SMILES | GI50 [1] [nM] | GI50 [3] [nM] | GI50 [4] [nM] | GI50 [5] [nM] | inhibition at 10 µM [6] [%] |
| --- | --- | --- | --- | --- | --- | --- | --- |
|  | < 10 | COc1cc(C2=CCOc3cc(F)ccc32)cc(OC)c1OC |  |  |  |  | < 10 |
|  | < 10 | COc1cc(C2=CCOc3cc(CO)ccc32)cc(OC)c1OC |  |  |  |  | < 10 |
|  | < 10 | COc1cc(C2=CCOc3ccc(-c4ccccc4)cc32)cc(OC)c1OC | 400 |  |  |  |  |
|  | < 10 | COc1ccc2c(c1Br)OCC=C2c1cc(OC)c(OC)c(OC)c1 | 300 |  |  |  |  |

Source: ChEMBL document CHEMBL3397000, “Rapid synthesis of 4-arylchromenes from ortho-substituted alkynols: A versatile access to restricted isocombretastatin A-4 analogues as antitumor agents” (Eur J Med Chem, 2015)
